NCF1 inh: p47phox (human) inhibition | p47phox/p22phox peptide binding, fluorescence polarization, 2 h | inhibition, % at 24.7 µM | actives 0.53% (n = 220,000) | AID 1274;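 active = inhibition above about 30%, limit read from the data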
ROMK mod: modulators of human ROMK potassium channel. actives 2% (n = 130,000). B-score at 10 µM. P48048. Tet-inducible ROMK, thallium flux fluorescence; actives lie on both sides;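 active = signal ratio slope over the read window, or its plate-corrected B-score, at least 3 SD from the plate mean, either direction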;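 also: B-score of the F/F0 ratio slope over 7 to 12 s after thallium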
Target sequence (P48048 whole entry, looked up): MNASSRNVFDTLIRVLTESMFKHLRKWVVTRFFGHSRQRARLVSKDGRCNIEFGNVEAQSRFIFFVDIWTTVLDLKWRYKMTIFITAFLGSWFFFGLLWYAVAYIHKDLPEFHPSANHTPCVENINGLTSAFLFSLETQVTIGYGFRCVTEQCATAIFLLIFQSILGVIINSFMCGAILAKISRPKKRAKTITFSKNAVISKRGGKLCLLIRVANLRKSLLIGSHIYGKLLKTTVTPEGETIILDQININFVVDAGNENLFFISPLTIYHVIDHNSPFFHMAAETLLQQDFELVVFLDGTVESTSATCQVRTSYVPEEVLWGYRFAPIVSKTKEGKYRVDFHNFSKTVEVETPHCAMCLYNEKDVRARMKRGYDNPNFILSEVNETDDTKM
WT yeast gro inh: growth inhibition of WT yeast, mitochondrial fusion screen; inhibition, % at 10 µM; AID 1362; actives 2.1% (n = 190,000); mitochondrial fusion phenotypic screen, WT strain; in the data active = inhibition above about 58%; tested in S. cerevisiae
14-3-3 Bad inh: disrupts binding of bovine 14-3-3 zeta to phospho-Bad peptide. actives 0.71% (n = 220,000). AID 781. P63103. TR-FRET 14-3-3zeta/Dy647-pBad peptide displacement, 1 h. inhibition, % at 21.7 µM;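 active = inhibition above about 70%, limit read from the data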
RBBP9 inh: inhibitors of human serine hydrolase RBBP9. recombinant RBBP9, FP-Rh probe fluorescence polarization. O75884. actives 0.2% (n = 220,000). inhibition, % at 7.94 µM. AID 1515;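 active = inhibition above the campaign mean of all tested compounds plus 3 SD, cut at about 14% in these data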
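Test system – recombinant human RBBP9 · Input – RBBP9 2.5 µM in dispensing solution, pre-mixing · Medium – Tris buffer pH 8.0, NaCl, Pluronic · Schedule – preincubation 30 min plus labeling 45 min at 25 °C · Measured by – fluorescence polarization · Measure – % inhibition · Controls – DMSO and no-protein wells · Replicates – one well per compound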
Cl transport mod: KCC2 (human) Cl- transport modulation; B-score of Tl+ flux slope (higher = more flux/activation; lower = inhibition) at 10 µM; Q9H2X9; actives 2.2% (n = 190,000); AID 1456; KCC2 cells, thallium flux FluoZin-2 fluorescence;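 active = thallium flux slope and its plate-corrected score both differing from the plate sample mean at a set confidence after two filtering rounds, in either direction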;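 also: slope of fluorescence scaled to starting intensity during 10 to 20 s after thallium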
KCC2 sec1: KCC2 (human) modulation, secondary assay. shares compounds with Cl transport mod. HEK293-KCC2, thallium flux, FluoZin2 fluorescence; stronger effect = higher value. normalised thallium flux (F/F0 slope) at 10 µM. actives 15% (n = 3,700). AID 1713;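 active = thallium flux slope above the same plate's solvent-only control mean plus 3 SD; inconclusive = the two replicate wells disagree; inactive = no significant difference from solvent-only control wells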
KCC2 bumet counter: thallium flux despite bumetanide block in KCC2 cells, secondary assay 3. shares compounds with Cl transport mod. HEK293-KCC2 + bumetanide/ouabain, thallium flux FluoZin2; stronger effect = higher value. normalized thallium flux at 10 µM. actives 49% (n = 3,700);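 active = thallium entry rate above the same plate's blocked-transporter control wells by more than 3 SD; inconclusive = the two repeat wells disagree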;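 also: raw slope of fluorescence over initial fluorescence between 10 and 20 s after thallium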
KCC2 secondary2: KCC2 (human) modulation, second secondary assay. normalized thallium flux at 10 µM. AID 1715. shares compounds with Cl transport mod. HEK293-KCC2, thallium flux FluoZin2 fluorescence; actives lie on both sides; F/F0 rise rate, 10–20 s post-thallium. actives 23% (n = 3,700);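 active = thallium flux slope more than 3 SD above or below the plate's solvent-only control mean, mostly below; inconclusive = the two repeat wells disagreed; inactive = no significant shift from solvent-only controls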
HEK293 Tl flux: acts in parental HEK cells, KCC2 counter-screen; thallium flux rate (normalised fluorescence) at 10 µM; actives 46% (n = 3,700); HEK293 parental cells, thallium flux FluoZin2, ouabain; baseline-ratio fluorescence slope, 10–20 s after thallium; shares compounds with Cl transport mod; AID 1716;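 active = thallium flux rate significantly above the same plate's solvent-only control wells, beyond their mean plus 3 SD; inconclusive = the two replicate wells gave conflicting results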
KCC2 retest ouab: KCC2 (human) modulation, ouabain retest | shares compounds with Cl transport mod | HEK293-KCC2, thallium flux FluoZin2 fluorescence; bidirectional: low = inhibitor, high = activator | raw Tl+ flux slope (below DMSO = inhibition, above = activation) at 10 µM | actives 48% (n = 3,700) | AID 1717;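 active = thallium flux slope beyond 3 SD from same-plate DMSO control mean in most replicates, usually higher, sometimes lower; inconclusive = repeat tests gave conflicting results; inactive = no significant difference from controls in most replicates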;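 also: slope of initial-normalized fluorescence between seconds 10 and 20 after thallium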
HEK293 Tl flux2: acts in parental HEK cells, second KCC2 counter-screen; AID 1718; shares compounds with Cl transport mod; HEK293 parental, thallium flux FluoZin-2 fluorescence slope; thallium flux slope at 10 µM; actives 33% (n = 3,700);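 active = thallium flux slope above the same plate's solvent-control mean plus 3 SD in both duplicate wells; inconclusive = duplicate wells that disagreed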;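 also: run without ouabain in cells lacking the KCC2 cotransporter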
A number is an active result; – = inactive; ? = inconclusive; · = no result given. Most compounds without a hit are left out; they make up all but 5.8% or so of the library.

SMILES	NCF1 inh	ROMK mod	WT yeast gro inh	14-3-3 Bad inh	RBBP9 inh	Cl transport mod	KCC2 sec1	KCC2 bumet counter	KCC2 secondary2	HEK293 Tl flux	KCC2 retest ouab	HEK293 Tl flux2
Cn1cc(Br)c(NC(=O)/C=C/C(=O)O)n1	–	–	·	–	–	–	·	·	·	·	·	·
Cn1c(-c2ccccc2)c[n+]2c1-c1ccccc1C2	–	·	–	–	–	–	·	·	·	·	·	·
O=c1cc(CN2CCc3ccccc32)c2ccc(O)cc2o1	–	–	–	–	–	·	–	–	–	–	0.0176	–
O=c1c2cccnc2[nH]c(=S)n1CCCN1CCN(c2ccccc2F)CC1	–	·	–	–	–	19.7	0.0132	0.0762	–	0.0389	0.0581	0.0126
Cc1nn(-c2ccccc2)c(N)c1Sc1cccc([N+](=O)[O-])c1	–	·	–	–	–	-7.03	–	–	–	0.00531	–	–
S=c1[nH]nc(Nc2cccc3ccccc23)s1	–	·	·	–	–	30	0.0078	0.023	0.017	0.0088	0.016	–
Cn1cnnc1Sc1ccc(/C=C/C(=O)c2ccc(O)cc2)cc1[N+](=O)[O-]	–	–	–	–	–	–	·	·	·	·	·	·
CN1/C(=C\C=O)C(C)(C)c2ccccc21	–	–	–	–	–	–	·	·	·	·	·	·
C/C(=N\NC(=S)NCc1ccccc1)c1ccc(C)o1	–	–	–	–	–	5.4	–	0.015	–	0.012	?	–
CSc1ccccc1NC(=S)N/N=C/c1cccn1Cc1ccc(F)cc1	–	–	65	–	–	4.1	–	0.011	–	0.011	–	0.014
Cc1ccc2oc(-c3ccc(NC(=O)c4ccncc4)cc3O)nc2c1	–	–	–	–	–	–	·	·	·	·	·	·
CC1=NN(c2nc(-c3ccc(C)cc3)cs2)C(=O)C1N=Nc1ccccc1O (stereo not drawn)	–	–	–	–	–	–	·	·	·	·	·	·
CC(C)NC(=O)COc1nncc2ccccc12	–	–	–	–	–	–	·	·	·	·	·	·
O=C(Nc1ccc(Cl)cc1)N1CCC(CO)(Cc2ccccc2)CC1	–	–	–	–	–	-3.2	–	?	–	–	?	–
Cc1ccsc1/C=N/n1c(-c2ccccc2)n[nH]c1=S	–	–	–	–	–	9.8	0.014	0.039	–	0.015	?	0.013
Cc1ccc(NC(=O)CN(c2ccc(Cl)cc2)S(=O)(=O)c2cc([N+](=O)[O-])ccc2Cl)c(C)c1	–	–	–	–	–	–	·	·	·	·	·	·
O=C(c1ccccc1NS(=O)(=O)c1ccc(Cl)cc1)N1CCc2ccccc21	–	·	–	–	–	6.1	–	0.0445	–	0.013	0.0535	0.0112
CC(c1ccccc1)C1CC(=O)N(c2cc(Cl)ccn2)C1=O (stereo not drawn)	–	·	·	–	–	–	·	·	·	·	·	·
Cc1ccc(S(=O)(=O)NCc2csc(-c3cccs3)n2)cc1	–	–	·	–	–	-2.1	–	–	0.022	–	0.012	?
COc1ccc(NC(=O)CSc2nc3c(cc2C#N)CN(C)CC3)cc1	–	·	–	–	·	·	·	·	·	·	·	·
Cc1ncsc1CCC(=O)N1CCCC(C(=O)c2ccc3c(c2)OCO3)C1 (stereo not drawn)	–	–	–	–	–	–	·	·	·	·	·	·
Cc1ccc(-c2nc(C#N)c(N3CCCCC3)o2)cc1	–	·	–	–	–	–	·	·	·	·	·	·
